Assay results: ChEMBL document CHEMBL1126285, “Novel benzothiophene-, benzofuran-, and naphthalenecarboxamidotetrazoles as potential antiallergy agents” (J Med Chem, 1992)

Key:
Homo sapiens [1] = species: Homo sapiens; experiment: Evaluated for the inhibition of human basophil histamine release stimulated by anti-Immunoglobulin E (IgE) at a concentration of 10 uM; inactive; format: functional
Procedure, shortened: (§1)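 Whole blood from well-characterized allergic donors; after red-cell sedimentation, leukocytes were washed and resuspended in buffer, preincubated with compound, then challenged with anti-IgE. Histamine was read by automated fluorometric assay, with inhibition taken against anti-IgE-challenged nondrug controls. IC50 runs used 3-fold steps over 1-100 μM.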

Homo sapiens [2] = species: Homo sapiens; experiment: Evaluated for the inhibition of human basophil histamine release stimulated by anti-Immunoglobulin E (IgE) at a concentration of 33 uM; format: functional; procedure, shortened: as §1
Homo sapiens [3] = species: Homo sapiens; experiment: Evaluated for the inhibition of superoxide (O2 -) anion release from human neutrophils; format: functional
Procedure, shortened: (§2)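 Neutrophil preparations (~98% purity) were isolated by Ficoll-Hypaque gradient centrifugation of anticoagulant-treated venous blood and stimulated with serum-opsonized zymosan. Respiratory burst was read as superoxide-mediated reduction of cytochrome C.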

[4] = Compound was evaluated for the inhibition of human basophil histamine release stimulated by anti-Immunoglobulin E (IgE) at a concentration of 33 uM; inactive; format: functional; procedure, shortened: as §1
Homo sapiens [5] = species: Homo sapiens; experiment: Evaluated for the inhibition of human basophil histamine release stimulated by anti-Immunoglobulin E (IgE) at a concentration of 10 uM; format: functional; procedure, shortened: as §1
[6] = Compound was evaluated for the inhibition of superoxide (O2 -) anion release from human neutrophils at 100 uM; inactive; format: functional; procedure, shortened: as §2
Homo sapiens [7] = species: Homo sapiens; experiment: Inhibition of anti-IgE stimulated release of Thromboxane B2 (TXB2) from human chopped lung by 50% of control value; format: functional
Procedure, shortened: (§3)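 Human lung tissue (~400 mg portions) was incubated 10 min in Tyrode's buffer at 37 °C, dosed with drug or vehicle, and challenged 10 min later with anti-IgE (final 3:1000) for 30 min. Supernatant leukotrienes or thromboxane were measured by RIA kits, giving the concentration for 50% inhibition of control release.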

Homo sapiens [8] = species: Homo sapiens; experiment: Inhibition of anti-IgE stimulated release of histamine from human chopped lung by 50% of control value; format: functional
Procedure, shortened: (§4)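 Human lung tissue was washed, and ~400 mg portions were placed in 37 °C buffer. After 10 min in Tyrode's buffer, drug or vehicle was added; 10 min later, tissue was challenged with anti-IgE (final dilution 3:1000) for 30 min. Supernatant histamine was assayed, giving the concentration for 50% inhibition versus control.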

Homo sapiens [9] = species: Homo sapiens; experiment: Inhibition of anti-IgE stimulated release of leukotriene C4/D4 (LTC4/D4) from human chopped lung by 50% of control value; format: functional; procedure, shortened: as §3
[10] = molecular target: T1, Eosinophil peroxidase (Homo sapiens) (UniProt P11678); experiment: Compound was evaluated for the inhibition of serum-opsonized zymosan stimulated eosinophil peroxidase release from human eosinophil; Inactive; format: functional; conditions: concentration not given here
T1 sequence (whole entry): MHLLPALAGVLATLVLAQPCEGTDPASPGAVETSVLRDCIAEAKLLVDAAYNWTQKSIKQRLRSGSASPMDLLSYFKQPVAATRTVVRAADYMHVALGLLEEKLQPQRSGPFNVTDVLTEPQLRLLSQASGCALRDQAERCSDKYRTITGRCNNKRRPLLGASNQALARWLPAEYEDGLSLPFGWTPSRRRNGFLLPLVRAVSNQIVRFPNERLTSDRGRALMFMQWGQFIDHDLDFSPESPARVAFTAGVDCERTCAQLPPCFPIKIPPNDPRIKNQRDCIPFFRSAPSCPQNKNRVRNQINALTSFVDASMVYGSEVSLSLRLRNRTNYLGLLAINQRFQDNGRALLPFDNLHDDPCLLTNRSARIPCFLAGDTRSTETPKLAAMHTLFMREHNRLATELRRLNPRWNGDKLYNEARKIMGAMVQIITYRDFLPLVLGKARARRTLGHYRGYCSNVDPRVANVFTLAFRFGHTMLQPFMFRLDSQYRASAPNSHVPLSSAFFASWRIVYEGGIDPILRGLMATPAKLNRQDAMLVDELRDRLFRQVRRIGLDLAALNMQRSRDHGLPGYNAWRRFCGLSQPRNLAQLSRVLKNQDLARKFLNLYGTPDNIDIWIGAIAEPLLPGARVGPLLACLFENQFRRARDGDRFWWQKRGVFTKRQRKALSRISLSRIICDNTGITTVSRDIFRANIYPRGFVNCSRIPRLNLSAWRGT

[11] = Compound was evaluated for the inhibition of anti-IgE stimulated histamine release from human basophil; format: functional; procedure, shortened: as §1
[12] = Concentration inhibiting anti-IgE stimulated release of histamine from human chopped lung by 50% of control value; format: functional, tissue-based; procedure, shortened: as §4
Homo sapiens [13] = species: Homo sapiens; experiment: Compound was evaluated for the inhibition of anti-IgE stimulated TXB2 release from human basophil; format: functional
Homo sapiens [14] = species: Homo sapiens; experiment: Compound was evaluated for the inhibition of serum-opsonized zymosan stimulated TXB2 release from human neutrophil; format: functional
Procedure, shortened: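 Human polymorphonuclear leukocytes (~98% neutrophils) came from anticoagulant-treated venous blood via Ficoll-Hypaque centrifugation. They were stimulated with serum-opsonized zymosan, and TxB2 release was measured by radioimmunoassay.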

[15] = Concentration inhibiting anti-IgE stimulated release of leukotriene C4/D4 (LTC4/D4) from human chopped lung by 50% of control value; format: functional, tissue-based; procedure, shortened: as §3
[16] = Compound was evaluated for the inhibition of serum-opsonized zymosan stimulated superoxide (O2-) release from human eosinophil; format: functional
Procedure, shortened: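 Eosinophils were enriched above 95% purity by discontinuous Percoll gradient centrifugation after Ficoll-Hypaque separation of venous blood leukocytes. Cells were stimulated with serum-opsonized zymosan, and superoxide was measured as cytochrome C reduction.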

[17] = Compound was evaluated for the inhibition of serum-opsonized zymosan stimulated superoxide (O2-) release from human neutrophil; format: functional; procedure, shortened: as §2

| SMILES | inhibition at 10 µM (Homo sapiens [1]) [%] | inhibition at 33 µM (Homo sapiens [2]) [%] | IC50 (Homo sapiens [3]) [µM] | inhibition at 10 µM (Homo sapiens [5]) [%] | also measured |
| --- | --- | --- | --- | --- | --- |
| CC(C)Oc1c(C(=O)Nc2nn[nH]n2)sc2ccc(Oc3ccccc3)cc12 | < 25 | 55 | > 100 | – | – |
| COc1ccc2c(OC(C)C)c(C(=O)Nc3nn[nH]n3)sc2c1Cl | < 25 | – | > 100 | – | inhibition at 33 µM [4]: < 25% |
| COc1ccc2ccc(C(=O)Nc3nn[nH]n3)c(OC(C)C)c2c1 | – | 90.5 | > 100 | 51 | – |
| CC(C)Oc1c(C(=O)Nc2nn[nH]n2)sc2ccc(O)cc12 | < 25 | 86 | 47.8 | – | – |
| CC(C)Oc1c(C(=O)Nc2nn[nH]n2)sc2ccc(OCc3ccccc3)cc12 | < 25 | 41.6 | > 100 | – | – |
| CC(C)Oc1c(C(=O)Nc2nn[nH]n2)sc2ccc([N+](=O)[O-])cc12 | < 25 | 53 | – | – | inhibition at 100 µM [6]: < 5% |
| CC(C)Oc1c(C(=O)Nc2nn[nH]n2)sc2ccc(Cl)cc12 | – | 92 | > 100 | 73 | – |
| CCCc1c2oc(C(=O)O)cc(=O)c2cc2c(=O)cc(C(=O)O)n(CC)c12 [NEDOCROMIL] | < 25 | – | – | – | inhibition at 33 µM [4]: < 25% |
| COc1ccc2sc(C(=O)Nc3nn[nH]n3)c(OC)c2c1 | – | 97.3 | > 100 | 59.8 | – |
| COc1ccc2c(c1)c(OC(C)C)c(C(=O)Nc1nn[nH]n1)n2-c1ccccc1 | – | 82 | > 100 | 46 | IC50 (Homo sapiens [7]): 12 µM; IC50 (Homo sapiens [8]): 11 µM; IC50 (Homo sapiens [9]): 12 µM |
| COc1cc2sc(C(=O)Nc3nn[nH]n3)c(Oc3ccccc3)c2cc1OC | – | 93.6 | 5.7 | 96 | IC50 (Homo sapiens [7]): < 0.75 µM; IC50 (Homo sapiens [8]): 4.9 µM; IC50 (Homo sapiens [9]): 9.7 µM |
| COc1ccc2sc(C(=O)Nc3nnn[nH]3)c(OC(C)C)c2c1 | – | 97.3 | 14.5 | 94.7 | inhibition [10]: < 20%; IC50 [11]: 1.1 µM; IC50 [12]: 2.3 µM; IC50 (Homo sapiens [13]): 0.2 µM; IC50 (Homo sapiens [14]): 4.5 µM; IC50 [15]: 0.3 µM; IC50 [16]: 5.5 µM; IC50 [17]: 14.5 µM; IC50 (Homo sapiens [7]): 0.3 µM |
| COc1ccc2sc(C(=O)Nc3nn[nH]n3)c(OC(C)(C)C)c2c1 | – | 100 | > 100 | 62 | – |
| COc1cc2sc(C(=O)Nc3nn[nH]n3)c(OC(C)C)c2cc1OC | – | 81.7 | 17.7 | 80 | IC50 (Homo sapiens [7]): < 0.75 µM; IC50 (Homo sapiens [8]): 4.5 µM; IC50 (Homo sapiens [9]): 0.3 µM |
| COc1ccc2sc(C(=O)Nc3nn[nH]n3)c(OCc3ccccc3)c2c1 | – | 84.5 | 23.4 | 80.8 | – |
| Cc1ccc2sc(C(=O)Nc3nn[nH]n3)c(OC(C)C)c2c1 | < 25 | – | – | – | inhibition at 100 µM [6]: < 5%; inhibition at 33 µM [4]: < 25% |
| COc1cc2sc(C(=O)Nc3nn[nH]n3)c(OCc3ccccc3)c2cc1OC | – | 90.7 | 40 | 90.3 | IC50 (Homo sapiens [7]): < 0.74 µM; IC50 (Homo sapiens [8]): 2.5 µM; IC50 (Homo sapiens [9]): 1.3 µM |
| CCOc1c(C(=O)Nc2nn[nH]n2)sc2ccc(OC)cc12 | – | 98 | > 100 | 92.5 | – |
| COc1ccc2sc(C(=O)Nc3nn[nH]n3)c(Oc3ccccc3)c2c1 | – | 91.3 | 10.1 | 96.3 | IC50 (Homo sapiens [7]): 4.9 µM; IC50 (Homo sapiens [8]): 3.5 µM; IC50 (Homo sapiens [9]): 1.1 µM |
| COc1ccc2oc(C(=O)Nc3nn[nH]n3)c(OC(C)C)c2c1 | < 25 | 43.3 | > 100 | – | – |
| CC(C)Oc1c(C(=O)Nc2nn[nH]n2)sc2ccccc12 | – | 65.8 | > 100 | 27.5 | – |
| COc1ccc2c(OC(C)C)c(C(=O)Nc3nn[nH]n3)sc2c1 | – | 88.6 | 37 | 92 | IC50 (Homo sapiens [7]): 0.3 µM; IC50 (Homo sapiens [8]): 0.9 µM; IC50 (Homo sapiens [9]): 0.4 µM |
| COc1cccc2c(OC(C)C)c(C(=O)Nc3nn[nH]n3)sc12 | < 25 | < 25 | > 100 | – | – |
| COc1ccc2c(OC(C)C)c(C(=O)Nc3nn[nH]n3)ccc2c1 | – | 72.7 | – | 31.3 | – |
| COc1ccc2c(OC(C)C)c(C(=O)Nc3nn[nH]n3)oc2c1 | – | 99.5 | 42.5 | 77 | – |
